Results on 23 compounds are retold here after ChEMBL document CHEMBL4177575 (Bioorg Med Chem, 2017).

The term IC50 denotes the concentration at which inhibition is half-maximal.

One experiment deals with A549. The experiment can be described thus: Cytotoxicity against human A549 cells assessed as reduction in cell viability incubated for 72 hrs by MTT assay. Format: functional, cell-based. The settings on record: A549, 72 h. Put shortly:
(§1)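 Cells grown in MEM with 10% FBS; about 4×10^3 cells per well, pre-incubated 24 h at 37 °C in 5% CO2, then exposed to compound for 72 h. Seven concentrations, threefold serial dilution from 100 ug/mL initial. MTT at 5 µg/mL terminal concentration for 4 h; formazan dissolved in DMSO, absorbance read at 492 nm against 630 nm reference. IC50 is the average of two determinations.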

The next experiment has as its system HepG2. The experiment can be described thus: Cytotoxicity against human HepG2 cells assessed as reduction in cell viability incubated for 72 hrs by MTT assay. The class given is functional, cell-based. The settings on record: HepG2, 72 h. Summed up: as §1
(In general: Tetrazolium dyes change colour on reduction, which living cells bring about.)

A further experiment relates to PC-3. The experiment can be described thus: Cytotoxicity against human PC3 cells assessed as reduction in cell viability incubated for 72 hrs by MTT assay. Format: functional, cell-based. The conditions noted are these: PC-3, 72 h. Put shortly:
as §1

A further experiment concerns MCF7. The experiment can be described thus: Cytotoxicity against human MCF7 cells assessed as reduction in cell viability incubated for 72 hrs by MTT assay. Format: functional, cell-based. The settings on record: MCF7, 72 h. Put shortly: as §1
Experiment [1] has as its target Vascular endothelial growth factor receptor 2 (Homo sapiens, UniProt P35968). The experiment can be described thus: Inhibition of VEGFR2 (unknown origin) incubated for 10 mins using FAM-labeled peptide and ATP by mobility shift assay.
Experiment [2] deals with Serine/threonine-protein kinase B-raf (Homo sapiens, UniProt P15056). The experiment can be described thus: Inhibition of BRAF (unknown origin) incubated for 10 mins using FAM-labeled peptide and ATP by mobility shift assay.
Serine/threonine-protein kinase B-raf, sequence (P15056 whole entry): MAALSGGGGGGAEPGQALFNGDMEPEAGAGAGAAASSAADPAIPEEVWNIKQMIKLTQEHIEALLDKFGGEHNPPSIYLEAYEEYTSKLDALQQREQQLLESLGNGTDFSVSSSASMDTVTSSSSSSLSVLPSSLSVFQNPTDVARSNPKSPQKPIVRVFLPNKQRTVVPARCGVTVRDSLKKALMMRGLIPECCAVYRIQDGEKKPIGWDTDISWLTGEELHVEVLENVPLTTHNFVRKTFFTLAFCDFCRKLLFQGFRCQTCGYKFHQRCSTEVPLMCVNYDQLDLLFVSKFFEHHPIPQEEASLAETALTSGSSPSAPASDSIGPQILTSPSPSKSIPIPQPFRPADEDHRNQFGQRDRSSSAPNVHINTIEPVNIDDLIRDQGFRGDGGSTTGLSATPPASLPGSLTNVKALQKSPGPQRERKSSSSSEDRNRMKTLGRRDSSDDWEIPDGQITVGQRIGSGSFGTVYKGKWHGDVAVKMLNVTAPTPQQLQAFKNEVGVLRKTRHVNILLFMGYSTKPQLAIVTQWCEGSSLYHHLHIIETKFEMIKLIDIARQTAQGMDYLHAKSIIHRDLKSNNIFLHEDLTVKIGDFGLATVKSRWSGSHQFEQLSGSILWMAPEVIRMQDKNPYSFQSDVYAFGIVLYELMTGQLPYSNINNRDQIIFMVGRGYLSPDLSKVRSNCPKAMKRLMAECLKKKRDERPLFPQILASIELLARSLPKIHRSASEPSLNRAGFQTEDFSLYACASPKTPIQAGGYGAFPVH

Vascular endothelial growth factor receptor 2, sequence (P35968 whole entry): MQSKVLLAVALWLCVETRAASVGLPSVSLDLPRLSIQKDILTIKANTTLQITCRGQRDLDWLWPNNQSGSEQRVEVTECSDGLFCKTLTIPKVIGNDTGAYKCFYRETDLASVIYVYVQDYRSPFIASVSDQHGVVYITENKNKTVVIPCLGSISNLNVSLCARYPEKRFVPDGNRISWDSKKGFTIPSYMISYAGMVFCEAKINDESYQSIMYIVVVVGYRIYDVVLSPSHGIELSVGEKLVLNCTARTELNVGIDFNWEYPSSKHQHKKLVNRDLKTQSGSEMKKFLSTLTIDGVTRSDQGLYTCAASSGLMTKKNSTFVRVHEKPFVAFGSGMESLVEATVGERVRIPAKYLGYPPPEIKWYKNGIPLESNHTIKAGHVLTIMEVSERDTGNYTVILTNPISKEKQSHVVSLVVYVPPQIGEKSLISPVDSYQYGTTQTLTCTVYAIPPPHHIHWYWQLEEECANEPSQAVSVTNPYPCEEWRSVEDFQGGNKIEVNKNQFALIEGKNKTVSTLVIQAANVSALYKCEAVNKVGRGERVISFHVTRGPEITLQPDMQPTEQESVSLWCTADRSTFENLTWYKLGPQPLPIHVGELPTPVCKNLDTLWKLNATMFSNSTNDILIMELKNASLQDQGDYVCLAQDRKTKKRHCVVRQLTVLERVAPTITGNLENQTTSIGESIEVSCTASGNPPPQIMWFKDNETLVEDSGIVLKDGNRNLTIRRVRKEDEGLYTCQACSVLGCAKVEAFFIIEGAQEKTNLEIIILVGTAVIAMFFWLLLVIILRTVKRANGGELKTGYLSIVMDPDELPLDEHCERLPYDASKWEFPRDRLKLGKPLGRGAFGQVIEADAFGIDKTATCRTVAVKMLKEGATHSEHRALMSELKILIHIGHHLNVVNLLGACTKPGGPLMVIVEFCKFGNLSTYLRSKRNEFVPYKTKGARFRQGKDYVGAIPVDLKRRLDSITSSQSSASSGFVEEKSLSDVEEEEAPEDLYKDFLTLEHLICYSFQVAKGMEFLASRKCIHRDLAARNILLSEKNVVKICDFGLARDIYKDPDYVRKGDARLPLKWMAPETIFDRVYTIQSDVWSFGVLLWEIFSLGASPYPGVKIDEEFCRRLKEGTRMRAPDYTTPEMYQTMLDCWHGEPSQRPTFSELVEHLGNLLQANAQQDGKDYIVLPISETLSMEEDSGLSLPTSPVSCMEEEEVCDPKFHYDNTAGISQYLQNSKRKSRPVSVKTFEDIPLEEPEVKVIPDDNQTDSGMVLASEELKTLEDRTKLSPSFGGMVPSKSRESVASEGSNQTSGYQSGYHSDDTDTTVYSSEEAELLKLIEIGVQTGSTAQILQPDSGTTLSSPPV

On to `CNC(=O)c1cc(Oc2ccc(C3=NN(C(N)=S)C(c4cccc([N+](=O)[O-])c4)C3)cc2)ccn1` (configuration not stated), for which the IC50 with A549, in the experiment with HepG2 and with PC-3 was above 50 µM each time.

As to `CNC(=O)c1cc(Oc2ccc(C3=NN(C(N)=S)C(c4cccc(Cl)c4Cl)C3)cc2)ccn1` (configuration not stated), the concentration for half-maximal inhibition (IC50) with A549 is above 50 µM; in the experiment with HepG2 it was 1.89 µM; in the experiment on PC-3 it was 15.9 µM.

With `CNC(=O)c1cc(Oc2ccc(C3=NNC(c4cc(OC)c(OC)c(OC)c4)C3)cc2)ccn1` (configuration not stated), the IC50 is 37.1 µM in the experiment with A549, 24.3 µM with HepG2 and 28.3 µM with PC-3.

On to `CNC(=O)c1cc(Oc2ccc(C3=NNC(c4ccc(OC)c(OC)c4OC)C3)cc2)ccn1` (configuration not stated), for which the 50% inhibitory concentration (IC50) with A549 stood at 19 µM; in the experiment with HepG2 it was 15.7 µM; in the experiment with MCF7, 9.94 µM.

As to `CNC(=O)c1cc(Oc2ccc(C3=NNC(c4ccc([N+](=O)[O-])cc4)C3)cc2)ccn1` (configuration not stated), the IC50 in the experiment on A549 is 19.5 µM; with HepG2 it was above 50 µM; with PC-3, above 50 µM.

As for `CNC(=O)c1cc(Oc2ccc(C3CC(c4ccc([N+](=O)[O-])cc4)=NN3)cc2)ccn1` (configuration not stated), the IC50 in the experiment on HepG2 is 28.9 µM; in experiment [1] it was above 50 µM; in experiment [2], above 50 µM; in the experiment with MCF7, 8.03 µM.

For `CNC(=O)c1cc(Oc2ccc(C3=NNC(c4cccc([N+](=O)[O-])c4)C3)cc2)ccn1` (configuration not stated), the IC50 with HepG2 stood at 26.5 µM; in the experiment with MCF7, 35.4 µM.

`CNC(=O)c1cc(Oc2ccc(C3=NNC(c4ccc(Br)cc4)C3)cc2)ccn1` (configuration not stated): the concentration for half-maximal inhibition (IC50) in the experiment with A549 is 21 µM; in the experiment on HepG2, 57.6 µM; with PC-3, above 50 µM.

Take `CNC(=O)c1cc(Oc2ccc(C3=NNC(c4ccc(F)cc4)C3)cc2)ccn1` (configuration not stated): the concentration for half-maximal inhibition (IC50) worked out at 15.1 µM in the experiment on A549, 5.28 µM in the experiment on HepG2, 6.77 µM in the experiment on PC-3 and 9.48 µM with MCF7.

As to `CNC(=O)c1cc(Oc2ccc(C3=NN(C(N)=S)C(c4ccc(Cl)cc4)C3)cc2)ccn1` (configuration not stated), the IC50 with A549, with HepG2 and in the experiment with PC-3 was above 50 µM throughout.

Turning to `CNC(=O)c1cc(Oc2ccc(C3=NN(C(N)=S)C(c4ccc(F)cc4)C3)cc2)ccn1` (configuration not stated), the IC50 in the experiment with A549 was 19.4 µM; in the experiment with HepG2, above 50 µM; in the experiment with PC-3, above 50 µM.

With `CNC(=O)c1cc(Oc2ccc(C3=NNC(c4ccccc4)C3)cc2)ccn1` (configuration not stated), the IC50 came out at 8.6 µM with A549; 1.5 µM in the experiment on HepG2; 2.3 µM in experiment [1]; 3.9 µM in experiment [2]; 4.52 µM in the experiment on PC-3; 1.24 µM with MCF7.

With `CNC(=O)c1cc(Oc2ccc(C3CC(c4ccc([N+](=O)[O-])cc4)=NN3C(N)=S)cc2)ccn1` (configuration not stated), the IC50 in the experiment with A549, with HepG2 and in the experiment on PC-3 was above 50 µM throughout.

Regarding `CNC(=O)c1cc(Oc2ccc(NC(=O)Nc3ccc(Cl)c(C(F)(F)F)c3)cc2)ccn1` [SORAFENIB], the IC50 in the experiment with A549 is 2.92 µM; in the experiment with PC-3, 3.18 to 3.24 µM.

For `CNC(=O)c1cc(Oc2ccc(C3=NNC(c4cccc(Cl)c4Cl)C3)cc2)ccn1` (configuration not stated), the 50% inhibitory concentration (IC50) was 12.1 µM in the experiment on A549 and 4.99 µM in the experiment on HepG2.

Turning to `CNC(=O)c1cc(Oc2ccc(C3=NN(C(N)=S)C(c4ccc(C#N)cc4)C3)cc2)ccn1` (configuration not stated), the IC50 in the experiment with A549, in the experiment with HepG2 and in the experiment with PC-3 was above 50 µM throughout.

Regarding `CNC(=O)c1cc(Oc2ccc(C3CC(c4ccc(Cl)cc4)=NN3)cc2)ccn1` (configuration not stated), the IC50 in the experiment with A549 was found to be 20.5 µM; in the experiment on HepG2, 10.9 µM; in the experiment with MCF7, 15.3 µM.

As to `CNC(=O)c1cc(Oc2ccc(C3=NNC(c4ccc(C#N)cc4)C3)cc2)ccn1` (configuration not stated), the 50% inhibitory concentration (IC50) in the experiment with A549 amounted to 17.4 µM; in the experiment on HepG2 it was 15 µM; in the experiment on PC-3, 9.91 µM.

As to `CNC(=O)c1cc(Oc2ccc(C3=NNC(c4ccc(OC)cc4)C3)cc2)ccn1` (configuration not stated), the IC50 in the experiment with A549 is 13.1 µM; in the experiment on HepG2 it was 9.64 µM; in experiment [1], above 50 µM; in experiment [2], above 50 µM; in the experiment with PC-3 it was 7.74 µM; in the experiment with MCF7, 11 µM.

`CNC(=O)c1cc(Oc2ccc(C3CC(c4ccc(Br)cc4)=NN3)cc2)ccn1` (configuration not stated): the IC50 worked out at 16.9 µM in the experiment on HepG2 and 15.3 µM in the experiment with MCF7.

`CNC(=O)c1cc(Oc2ccc(C3=NNC(c4ccc(Cl)c(Cl)c4)C3)cc2)ccn1` (configuration not stated): the IC50 in the experiment with A549 was 10.7 µM; in the experiment on HepG2, 14.4 µM; in the experiment with PC-3, 36.2 µM.

In the case of `CNC(=O)c1cc(Oc2ccc(C3=NNC(c4ccc(F)cc4Cl)C3)cc2)ccn1` (configuration not stated), the concentration for half-maximal inhibition (IC50) in the experiment on A549 was found to be 13.7 µM; in the experiment with HepG2, 11.5 µM; in the experiment with PC-3, 24.2 µM.

For the compound `CNC(=O)c1cc(Oc2ccc(C3=NNC(c4ccc(Cl)cc4Cl)C3)cc2)ccn1` (configuration not stated), the IC50 in the experiment with A549 was 6.93 µM; with PC-3, 7.3 µM.
